Source: PubChem
NR2E3 ag-1: agonists of human NR2E3 nuclear receptor. AID 602229. actives 0.35% (n = 360,000). Q9Y5X4. CHO-S Gal4-NCOR/VP16-NR2E3 two-hybrid, luciferase. inhibition of corepressor binding, % at 3.98 µM;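 active means inhibition above the mean of all tested compounds plus 3 SD, cut at about 70% in these data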;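 further: 0% = DMSO with NR2E3 transfected cells and 100% = cells lacking NR2E3 construct; higher means lower luciferase signal from less NR2E3 corepressor binding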
Target sequence (Q9Y5X4 whole entry, looked up, the tested form may be a part): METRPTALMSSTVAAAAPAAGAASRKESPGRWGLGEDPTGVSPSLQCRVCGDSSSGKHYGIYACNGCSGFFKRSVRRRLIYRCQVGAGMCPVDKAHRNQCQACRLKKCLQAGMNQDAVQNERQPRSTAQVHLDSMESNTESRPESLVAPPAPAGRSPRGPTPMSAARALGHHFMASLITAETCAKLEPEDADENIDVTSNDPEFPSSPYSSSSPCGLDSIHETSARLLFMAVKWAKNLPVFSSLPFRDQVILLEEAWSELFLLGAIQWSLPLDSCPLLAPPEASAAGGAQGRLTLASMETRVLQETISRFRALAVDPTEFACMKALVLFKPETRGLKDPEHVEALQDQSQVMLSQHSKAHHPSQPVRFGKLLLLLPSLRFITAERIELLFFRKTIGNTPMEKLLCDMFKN
rCAG RNA binder: molecules binding r(CAG) RNA repeats; r(CAG) RNA repeat, TO-PRO-1 dye displacement fluorescence; inhibition, % at 3 µM; AID 651821; actives 1.3% (n = 370,000);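 active means inhibition above the plate cutoff, the mean of all test compounds on that plate plus 3 SD, cut at about 35% in these data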;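 further: 0% = DMSO alone and 100% = 100 µM mitoxantrone as full dye displacement; higher means more dye released from RNA so lower well fluorescence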
NR2E3 ag-2: agonists of human nuclear receptor NR2E3. Q9Y5X4. GST-NR2E3/biotin-RetCOR TR-FRET, 1536-well. inhibition of corepressor binding, % at 4.78 µM. actives 0.12% (n = 320,000). AID 2300;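 active means percent inhibition above the cutoff of mean plus 3 SD of all tested compounds, set per screening campaign, cut at about 20% in these data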;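 further: 0% = DMSO wells and 100% = biotin wells as full block of FRET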
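System: GST-tagged NR2E3 plus biotinylated RetCOR corepressor; Amount: 1.35 nM GST-tagged NR2E3 final; Dosing: single nominal compound dose of 4.8 µM; Schedule: 5 h incubation at 4 °C; Technique: TR-FRET with europium anti-GST and streptavidin-D2, 340 nm excitation; Controls: biotin wells as high control, 0.6% DMSO wells as low control.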
Rev-erbA mod: Rev-erb alpha (human) modulation; AID 1259318; Rev-erbα–FITC-DNA binding, fluorescence polarization, 90 min; P20393; activity, % at 10 µM; actives 0.79% (n = 370,000);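 active means activity above about 14%, limit read from the data; passing the limit was not always enough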;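 further: 0% = DMSO wells with 35 nM protein and 100% = DMSO wells with 750 nM protein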
PG9 Ab binder: PG9 antibody binding by small molecule; TR-FRET gp120-PG9 antibody binding; inhibition, % at 6.7 µM; actives 0.43% (n = 360,000); in the data active means inhibition above about 8.5%
rCAG bind conf: r(CAG) RNA repeat binding, confirmation; shares compounds with rCAG RNA binder; TO-PRO-1 dye displacement fluorescence; inhibition, % at 3 µM; actives 70% (n = 4,300); AID 652065;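 active means inhibition above a per-plate cutoff, the mean inhibition of sample wells plus 3 SD, cut at about 35% in these data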;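 further: loss of TO-PRO-1 fluorescence as compound displaces dye from 1x1 AA loop RNA; 0% = DMSO only wells and 100% = 100 µM mitoxantrone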
dCAG dye counter: DNA CAG dye complex inhibition counter-screen; actives 94% (n = 4,300); inhibition, % at 3 µM; d(CAG) DNA oligo TO-PRO-1 dye displacement, fluorescence; shares compounds with rCAG RNA binder;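 active means inhibition above its plate's cutoff, the mean test-well inhibition plus 3 SD, cut at about 4.8% in these data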;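 further: 0% = DNA dye mix with DMSO and 100% = 100 µM mitoxantrone; hits displace the dye from DNA and so lower well fluorescence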
* marks the source's active call; other numbers are inactive results; / = no result shown. Sampled rows, rich in hits. Any-hit rate of the full collection: about 2.6%.

SMILES	NR2E3 ag-1	rCAG RNA binder	NR2E3 ag-2	Rev-erbA mod	PG9 Ab binder	rCAG bind conf	dCAG dye counter
CC(NC(=O)c1ccc(C(=O)c2ccccc2)cc1)c1ccc(S(N)(=O)=O)cc1 (stereo not given)	-16.8	6.1	/	0.2	1.1	/	/
COCC1CN(CCc2ccc(F)cc2)S(=O)(=O)c2c(F)cccc2O1 (stereo not given)	/	2.5	/	-0.4	-0.8	/	/
CCCCCCCC(=O)CC[C@@H]1[C@@H](C/C=C\CCCC(=O)OC(C)C)[C@@H](O)C[C@H]1O	/	/	/	-5.0	/	/	/
CCOC(=O)c1c(C)[nH]c(C)c1C(=O)COC(=O)C1CC(=O)N(CCc2ccccc2)C1 (stereo not given)	6.4	0.2	/	-7.2	-1.3	/	/
CN(C)c1cccc(C(=O)Nc2ccc(S(=O)(=O)Nc3nccs3)cc2)c1	-8.1	35.9*	/	2.2	-0.6	28.1	10.0*
O=C(N/N=C/c1cn(Cc2cccc(F)c2)c2ccccc12)c1cc(O)cc(O)c1	-7.2	50.0*	/	-27.1	-2.6	52.2*	28.6*
Cc1ccc(-c2cc(NC(=O)Cc3c(C)[nH]c4ccccc34)ccc2Nc2cccnc2)cc1	/	12.4	/	-5.1	-2.2	/	/
COC(=O)CC1=NN(c2ccc(OC)cc2)C(=O)/C1=C\c1ccc(Cl)cc1	5.6	68.4*	0.0	3.9	0.3	83.5*	41.2*
C/C=C/C1=CC(=O)C[C@H](c2ccc(Cl)cc2)C1	-30.7	4.0	-0.2	-2.3	-2.8	/	/
CCCCc1ccc(S(=O)(=O)NC(=O)C2(C)CCN2C(=O)Cc2ccccc2)cc1 (stereo not given)	-9.1	39.3*	/	-2.5	1.1	29.5	4.8*
Fc1ccc(-c2nnn3c2nc(NCc2ccccc2)c2ccccc23)cc1	-5.5	-0.2	1.7	16.9	-0.1	/	/
O=C(Nc1ccccc1)Nc1nc(-c2ccccc2)cs1	-27.8	43.2*	1.2	-0.7	-0.6	12.3	15.1*
Cc1cccc(Cc2nc3ccccc3[nH]2)c1	-31.1	1.2	/	-3.2	-0.5	/	/
CC(C)=CCn1c2ccc(NC(=O)NCc3ccc(F)cc3)cc2c(=O)n1C	-20.8	1.8	/	-5.7	0.1	/	/
COc1cccc(C(NC(C)=O)c2nc(-c3ccccc3C)cs2)c1 (stereo not given)	-12.8	1.6	/	8.9	1.8	/	/
O=C(CSc1nc(-c2ccc(Cl)cc2)[nH]c(=O)n1)Nc1cccc(Cl)c1	-17.6	57.0*	-2.8	-3.7	1.4	66.0*	29.6*
COc1cccc(-c2csc(NC(=O)Nc3ccccc3)n2)c1	-62.6	54.2*	0.1	5.8	2.1	28.9	24.9*
COC(=O)C12C=C3CC(c4ccc(C)s4)=C3C(=O)N1Cc1[nH]c3ccccc3c1C2 (stereo not given)	/	6.4	/	-5.4	/	/	/
O=S(=O)(Cc1cc(NCc2ccccc2)nc(-c2ccccn2)n1)c1ccccc1	-3.7	-5.9	0.1	-2.3	-2.7	/	/
CC1CC2OC2CC1COC(=O)C1CC2OC2CC1C (stereo not given)	32.4	1.3	/	-3.0	-0.1	/	/
Cc1noc(NS(=O)(=O)c2ccc(NC(=O)c3ccc(Cl)c(S(=O)(=O)N(C)c4ccccc4)c3)cc2)c1C	-2.1	90.9*	/	-0.3	1.4	84.5*	55.5*
Cc1cc(S(=O)(=O)Nc2nc(CN3CCOCC3)nc3sc4c(c23)CCC4)ccc1F	4.5	53.7*	/	-7.7	-0.8	49.3*	13.8*
O=C(/C=C/c1ccccc1)NC(NC(=S)Nc1ccc(C(=O)O)cc1)C(Cl)(Cl)Cl (stereo not given)	16.8	65.2*	-0.5	3.5	-2.6	56.2*	13.9*
N=C1/C(=C\c2ccc(Br)o2)C(=O)N=C2SC(CC(=O)N3CCOCC3)=NN12	3.3	36.2*	3.2	-7.1	-2.6	17.9	5.1*
O=C(O)c1ccccc1C(=O)c1ccc(Sc2ccc(Cl)cc2)c([N+](=O)[O-])c1	43.4	64.1*	-4.2	-5.7	-1.3	71.2*	32.0*
SMILES	NR2E3 ag-1	rCAG RNA binder	NR2E3 ag-2	Rev-erbA mod	PG9 Ab binder	rCAG bind conf	dCAG dye counter
C[C@@H]1ON(C)[C@H]2C[C@H]3c4[nH]c5cccc(-c6ccccc6)c5c4CCN3C[C@@H]12	/	6.7	/	12.1	0.2	/	/
Cc1cc(NS(=O)(=O)c2ccc(NC(=O)CCCOc3ccc(Cl)cc3)cc2)no1	-24.1	50.4*	2.8	/	-0.6	33.7	10.2*
COC(=O)c1ccc(C2C(C(=O)c3ccco3)=C(O)C(=O)N2CC2CCCO2)cc1 (stereo not given)	-10.6	2.0	4.5	-2.4	0.5	/	/
COCCCNC(=O)c1nnn2c1nc(N)c1cc(Cl)ccc12	/	5.2	/	-8.4	-0.4	/	/
COC(=O)[C@@]1(Cc2ccc(F)cc2)[C@H]2c3cc(C(=O)N(C)C)n(CCCNc4ncc(C(F)(F)F)cc4Cl)c3C[C@H]2CN1C(=O)c1ccccc1	14.1	15.6	/	5.5	-0.2	/	/
Cc1c(C(=O)N(C)C)sc(NC(=O)c2cc([N+](=O)[O-])cc([N+](=O)[O-])c2)c1C#N	-5.8	56.2*	3.3	-3.2	-1.2	37.2*	9.9*
NCc1csc(NC(=O)Nc2cccc(Cl)c2)n1	-21.1	34.8*	/	-4.9	1.0	9.5	8.4*
O=C1CCCN1CCCNc1nc(NCc2ccccc2)nc2ccsc12	28.9	0.7	/	-6.4	0.0	/	/
COc1cc(OC)cc(-c2c(Sc3ccccc3)c3cc(-c4cnc(OC)nc4)ccc3n2C)c1	-20.9	5.0	/	-1.3	0.7	/	/
CCCCC1=C(C(=O)OCC)C(C(=O)OCC)Oc2ccccc21 (stereo not given)	6.7	0.5	/	2.3	-0.9	/	/
CCOC(=O)Cc1csc(NC(=O)Nc2ccc(Cl)cc2)n1	-0.1	39.8*	4.3	6.0	-2.0	43.2*	16.9*
COc1ccc(-c2cc(C3CCN(c4cc(Cl)nc(N)n4)CC3)[nH]n2)cc1	26.1	-0.7	2.3	-0.2	-1.9	/	/
Cc1cc(NS(=O)(=O)c2ccc(NC(=O)COc3ccc(Cl)c(C)c3)cc2)no1	4.7	41.4*	/	-4.5	-0.2	32.2	8.3*
CCCCNC(=O)[C@]1(C)CCC[C@@]2(C)C3CC[C@@]4(C)C[C@]3(CCC21)CC4=O (stereo not given in full)	-17.9	-9.8	-0.9	1.3	1.2	/	/
CCN1C(=O)/C(=C/c2ccc(OCc3ccc(C(=O)O)cc3)c(Cl)c2)NC1=S	-39.6	57.4*	2.0	-3.3	-4.2	50.6*	15.8*
O=C(O)Cn1cc(/C=C2/SC(=O)N(CC(=O)N3CCCCCC3)C2=O)c2ccccc21	/	40.3*	-1.7	4.2	-6.4	36.9*	10.4*
C/C(=N/NC(=O)c1cc2ccccc2cc1O)c1ccco1	-14.1	50.9*	-4.8	-7.4	-0.9	10.6	9.0*
O=C(OCCC12CC3CC(CC(C3)C1)C2)c1ccc(NCc2cc(O)ccc2O)cc1	28.6	36.3*	/	-4.1	-1.6	27.3	10.7*
